In ChEMBL document CHEMBL1156641, “Linear and cyclic C18 terpenoids from the southern Australian marine brown alga Cystophora moniliformis” (J Nat Prod, 2008):
Active and inactive are the calls of the source. The calls are words filed in the database; no cut-off is given here.

Columns and labels:
[1] = test system: Trichophyton mentagrophytes; experiment: […] activity against Trichophyton mentagrophytes ATCC 28185 assessed as zone of inhibition at 1 mg/mL; type: functional, organism-based
In short: (§1)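 Disk diffusion: fungal inoculum of known concentration mixed into potato dextrose or Mueller Hinton agar and poured as a lawn. Samples at 1 mg/mL were applied to 6 mm filter paper disks, solvent evaporated, and disks placed on the seeded agar with solvent and positive controls. After incubation, the zone of inhibition outside the disk was measured as radius in mm.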

[2] = test system: Trichophyton mentagrophytes; experiment: […] activity against Trichophyton mentagrophytes ATCC 28185 assessed as zone of inhibition; type: functional; in short: as §1
P388 = experiment: Antitumor activity against mouse P388 cells after 72 hrs by MTT assay; type: functional, cell-based; details: P388, 72 h
In short: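 P388 murine leukemia cells were incubated 72 h with a 2-fold dilution series of sample, tested from 1 mg/mL. Growth was read by MTT reduction to formazan (absorbance) relative to untreated control cells. The concentration giving 50% growth reduction is reported as IC50.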

SMILES	IC50 (P388) [µM]	Activity [1]	inhibition zone (IZ) [2] [mm]
CC(=O)CC/C=C(\C)CC[C@H]1C(C)(C)[C@@H](O)CC[C@@]1(C)O [MONILIFORMINOL B]	> 40	inactive	1
CC(=O)CC/C=C(\C)CC[C@H]1C(C)(C)[C@@H](O)CC[C@]1(C)O [MONILIFORMINOL A]	> 40	inactive	1
COC(C)(C)[C@H](O)CC/C(C)=C/CC/C(C)=C/CCC(C)=O	> 40	inactive	1

More lines, main results first:

IC50 (P388) [µM]	SMILES	Activity [1]	inhibition zone (IZ) [2] [mm]
> 40	C=C(C)[C@H](O)CC/C(C)=C/CC/C(C)=C/CCC(C)=O	inactive	1
> 40	CC(=O)CC/C=C(\C)CC/C=C(\C)CC[C@@H](O)C(C)(C)O	inactive	1
> 40	CC(=O)CC/C=C(\C)CC/C=C(\C)CC/C=C(/C)CO	inactive	1
> 40	CC(=O)CC/C=C(\C)CCC1=C(C)CC[C@H](O)C1(C)C	inactive	1
